The values that follow come from ChEMBL document CHEMBL1125910, “Design of a well-absorbed renin inhibitor” (J Med Chem, 1991).

Each structure is given as a SMILES string.

The target in assay [1] is T1, Renin (Homo sapiens, UniProt P00797).
T1 sequence (P00797 whole entry): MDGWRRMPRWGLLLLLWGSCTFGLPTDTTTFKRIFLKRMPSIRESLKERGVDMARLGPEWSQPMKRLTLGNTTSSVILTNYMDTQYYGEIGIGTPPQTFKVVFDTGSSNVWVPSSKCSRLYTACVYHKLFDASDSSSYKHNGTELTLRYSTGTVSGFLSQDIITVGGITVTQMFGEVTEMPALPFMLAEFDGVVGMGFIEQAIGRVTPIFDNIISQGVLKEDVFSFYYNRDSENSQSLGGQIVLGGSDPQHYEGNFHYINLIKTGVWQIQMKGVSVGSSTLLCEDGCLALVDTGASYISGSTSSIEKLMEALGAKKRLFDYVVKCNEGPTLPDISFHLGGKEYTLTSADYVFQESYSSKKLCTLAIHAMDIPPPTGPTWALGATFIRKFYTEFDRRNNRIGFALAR
Description: Compound was evaluated for the inhibitory concentration against human plasma renin at pH 7.4. It counts as cell-free. In outline: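 Renin inhibition assayed in human plasma, with plasma renin as the enzyme source, at pH 7.4. IC50 reported in nM.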

For assay [2], the target named is T1, Renin. Briefly: Compound was evaluated for the inhibitory concentration against purified human renal renin at pH 6.5.
Assay [3] concerns the target T2, Cathepsin D (Bos taurus) (UniProt P80209).
T2 sequence (whole entry): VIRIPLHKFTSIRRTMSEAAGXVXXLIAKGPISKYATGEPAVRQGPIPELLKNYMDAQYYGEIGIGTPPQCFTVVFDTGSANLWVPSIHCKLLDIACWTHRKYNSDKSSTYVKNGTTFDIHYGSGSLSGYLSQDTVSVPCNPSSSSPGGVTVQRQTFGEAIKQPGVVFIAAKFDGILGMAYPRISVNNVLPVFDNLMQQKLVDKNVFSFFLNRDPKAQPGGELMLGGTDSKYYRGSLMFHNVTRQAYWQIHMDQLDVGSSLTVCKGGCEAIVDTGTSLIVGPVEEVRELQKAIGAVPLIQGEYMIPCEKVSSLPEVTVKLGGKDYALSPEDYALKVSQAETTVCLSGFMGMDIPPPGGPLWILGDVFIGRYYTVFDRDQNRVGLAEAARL
Description: Inhibitory activity against cathepsin D in bovine at 1*10e-5 M concentration. In outline: (§1)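 Bovine or human cathepsin D, assayed at pH 3.0; percent inhibition recorded with inhibitor at 1 × 10^-5 M, and also at 1 × 10^-7 M.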

Another assay concerns the target Pepsin A (Sus scrofa) (UniProt P00791). Briefly: Inhibitory activity against pepsin in porcine at 1*10e-5 M concentration. It counts as functional. In outline:
(§2)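 Human or porcine pepsin, assayed at pH 2.0; percent inhibition recorded with inhibitor at 1 × 10^-5 M.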

For assay [4], the system named is Rattus norvegicus. Briefly: Upon intraduodenal administration in rats at a dose of 10 mg/kg, portal plasma levels calculated after 10 min. The assay is classed as functional, organism-based. Also noted: dose 10 mg/kg. In outline:
(§3)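 Anesthetized rats given 10 mg/kg intraduodenally. Blood sampled at 10 and 30 min from the portal vein and from the systemic circulation. Drug level in plasma measured by renin inhibition assay, reported in ng/mL as mean ± SE, n = 3 (some groups 5 or 6).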

For assay [5], the system named is Rattus norvegicus. Briefly: Upon intraduodenal administration in rats at a dose of 10 mg/kg, systemic plasma levels calculated after 10 min. The assay is classed as functional, organism-based. Also noted: dose 10 mg/kg. In outline:
as §3

For assay [6], the system named is Rattus norvegicus. Briefly: Upon intraduodenal administration in rats at a dose of 10 mg/kg, systemic plasma levels calculated after 30 min. The assay is classed as functional, organism-based. Also on record: dose 10 mg/kg. An outline of the steps: as §3
Assay [7] has as its system Rattus norvegicus. Description: Upon intraduodenal administration in rats at a dose of 10 mg/kg, portal plasma levels calculated after 30 min. The assay is classed as functional, organism-based. Also on record: dose 10 mg/kg. In outline: as §3
Assay [8] has as its target T2, Cathepsin D (Bos taurus). Briefly: Inhibitory activity against cathepsin D in bovine at 1*10e-7 M concentration. An outline of the steps:
as §1

Assay [9] has as its target Cathepsin D (Homo sapiens) (UniProt P07339). Briefly: Inhibitory activity against cathepsin D in human at 1*10e-5 M concentration. An outline of the steps:
as §1

The target is the same in assay [10]. Description: Inhibitory activity against cathepsin D in human at 1*10e-7 M concentration. In outline:
as §1

The next assay deals with Pepsin A (Homo sapiens) (UniProt P0DJD9). Briefly: Inhibitory activity against human pepsin at 1*10e-5 M. The assay is classed as functional. An outline of the steps: as §2
Pepsin A (Homo sapiens), sequence (P0DJD9 63-388 limits assumed): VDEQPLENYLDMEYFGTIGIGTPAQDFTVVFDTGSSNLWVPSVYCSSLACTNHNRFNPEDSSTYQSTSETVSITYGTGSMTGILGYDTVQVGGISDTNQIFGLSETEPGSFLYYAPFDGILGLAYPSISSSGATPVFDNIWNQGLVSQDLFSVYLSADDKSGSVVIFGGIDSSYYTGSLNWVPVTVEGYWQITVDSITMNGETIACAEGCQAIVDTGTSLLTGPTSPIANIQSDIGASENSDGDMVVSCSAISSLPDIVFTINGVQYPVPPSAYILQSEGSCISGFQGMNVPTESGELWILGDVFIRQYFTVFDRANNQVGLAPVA

Pepsin A (Sus scrofa), sequence (P00791 60-385 limits assumed): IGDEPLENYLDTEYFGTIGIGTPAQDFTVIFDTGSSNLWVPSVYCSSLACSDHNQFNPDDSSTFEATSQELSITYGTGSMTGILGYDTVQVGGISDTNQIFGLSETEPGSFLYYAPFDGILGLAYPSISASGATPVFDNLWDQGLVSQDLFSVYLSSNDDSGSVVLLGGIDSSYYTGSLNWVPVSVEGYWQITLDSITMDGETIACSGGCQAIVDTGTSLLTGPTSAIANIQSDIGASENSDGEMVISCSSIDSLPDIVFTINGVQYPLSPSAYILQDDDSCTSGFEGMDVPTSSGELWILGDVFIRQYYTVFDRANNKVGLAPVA
Cathepsin D (Homo sapiens), sequence (P07339 65-162 limits assumed): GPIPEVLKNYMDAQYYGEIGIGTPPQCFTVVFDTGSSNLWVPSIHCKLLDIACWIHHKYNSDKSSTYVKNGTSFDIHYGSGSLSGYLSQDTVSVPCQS
Cathepsin D (Homo sapiens), sequence (P07339 169-412 limits assumed): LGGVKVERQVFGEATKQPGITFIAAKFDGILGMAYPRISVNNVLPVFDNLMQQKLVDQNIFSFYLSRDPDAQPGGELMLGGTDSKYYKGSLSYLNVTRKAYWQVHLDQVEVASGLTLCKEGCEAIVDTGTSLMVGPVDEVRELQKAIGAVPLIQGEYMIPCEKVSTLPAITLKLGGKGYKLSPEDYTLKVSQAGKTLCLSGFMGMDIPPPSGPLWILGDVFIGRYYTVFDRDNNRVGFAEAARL

Consider `CCN1C[C@@H]([C@H](O)[C@H](CC2CCCCC2)NC(=O)[C@H](Cc2cccs2)NC(=O)[C@@H](CC(=O)N2CCOCC2)Cc2ccccc2)OC1=O`, for which the IC50 (usually the concentration that gives 50% inhibition) on Renin [1] was found to be 43 nM; on Renin [2] it was 1.5 nM.
With `CCN1C[C@@H]([C@H](O)[C@H](CC2CCCCC2)NC(=O)[C@H](Cc2c[nH]cn2)NC(=O)[C@@H](CC(=O)N2CCOCC2)Cc2ccccc2)OC1=O`, the inhibition on Cathepsin D (Bos taurus) [3] and against Pepsin A (Sus scrofa) was 2% throughout. In addition, the Plasma level was 280 ng/mL in the assay with Rattus norvegicus [4], 55 ng/mL with Rattus norvegicus [5], 34 ng/mL with Rattus norvegicus [6] and 390 ng/mL in the assay with Rattus norvegicus [7].
With `CCN1C[C@@H]([C@H](O)[C@H](CC2CCCCC2)NC(=O)[C@H](Cc2cn(C)cn2)NC(=O)[C@@H](CC(=O)N2CCOCC2)Cc2ccccc2)OC1=O`, the values for the half-maximal inhibitory concentration (IC50) against Renin [1] and on Renin [2] were 58 nM and 7.4 nM, respectively.
As for `CCN1C[C@@H]([C@H](O)[C@H](CC2CCCCC2)NC(=O)[C@H](Cc2cc[nH]n2)NC(=O)[C@@H](CC(=O)N2CCOCC2)Cc2ccccc2)OC1=O`, the Plasma level was 28 ng/mL in the assay with Rattus norvegicus [4], 6.7 ng/mL in the assay on Rattus norvegicus [5], 7 ng/mL with Rattus norvegicus [6] and 58 ng/mL with Rattus norvegicus [7]. Also, the figures for the IC50 against Renin [1] and on Renin [2] were 21 nM and 1.1 nM, respectively.
As to `CCN1C[C@@H]([C@H](O)[C@H](CC2CCCCC2)NC(=O)[C@H](Cc2cscn2)NC(=O)[C@@H](CC(=O)N2CCOCC2)Cc2ccccc2)OC1=O`, the inhibition (in general, the percentage by which the read-out fell short of the control) was 93% at Cathepsin D (Bos taurus) [3]; 28% at Cathepsin D (Bos taurus) [8]; 100% in [9]; 40% in assay [10]; 26% on Pepsin A (Homo sapiens); 57% against Pepsin A (Sus scrofa). The Plasma level was 1900 ng/mL in the assay on Rattus norvegicus [4], 320 ng/mL in the assay on Rattus norvegicus [5], 300 ng/mL in the assay with Rattus norvegicus [6] and 1100 ng/mL with Rattus norvegicus [7]. In addition, the half-inhibitory concentration (IC50) on Renin [1] is 8.1 nM; against Renin [2], 0.6 nM.
